Molecules are shown by their SMILES. In brackets after ≈: the same amount, converted by molar mass.

For series [1], the system named is Human immunodeficiency virus 1. Put plainly: Antiviral activity against HIV-1 3B infected in human MT-4 cells assessed as protection against virus induced cytopathic effect after 5 days by MTT assay. The format is functional, cell-based. The conditions noted are these: Human immunodeficiency virus 1, 3B, MT4, 120 h. A digest of the protocol: (§1)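 MT-4 cells, exponentially growing, resuspended at 6 x 10⁵ cells/mL and infected with HIV-1 IIIB or HIV-2 ROD at 100-300 CCID50. Test compounds added as serial 5-fold dilutions in triplicate wells at the start. Untreated infected and mock-infected controls included. Viability read by MTT spectrophotometrically 5 days post-infection. EC50 is the concentration giving 50% protection from virus-induced cytopathic effect.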
Background: Protection from cytopathic effect is a common read-out in antiviral testing.

Series [2] in a line: Antiviral activity against HIV-2 ROD infected in human MT-4 cells assessed as protection against virus induced cytopathic effect after 5 days by MTT assay. The following applies: Human immunodeficiency virus 2, MT4, 120 h. The format is functional, cell-based, Human immunodeficiency virus type 2 (ISOLATE ROD). A digest of the protocol: as §1
A short description of series [3]: Cytotoxicity against human MT4 cells assessed as reduction in cell viability after 5 days by MTT assay. The format is toxicity, cell-based. A digest of the protocol:
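Mock-infected MT-4 cells (6 x 10⁵ cells/mL) were run in parallel with the infected series. Serial 5-fold compound dilutions were tested in triplicate wells, with culture medium in place of virus. Viability was measured by MTT at day 5. CC50 is the concentration that reduces viability of mock-infected cells by 50%.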
A general note: Tetrazolium assays rely on reduction of a dye to a coloured formazan, in cell work by metabolically active cells.

Series [4] is described as follows: Selectivity index, ratio of CC50 for human MT-4 cells to IC50 for HIV-1 3B infected in human MT-4 cells. The format is functional, MT4. Summed up:
(§2)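 Selectivity index is CC50 in mock-infected MT-4 cells divided by IC50 against HIV-1 IIIB or HIV-2 ROD. Both values come from parallel 5-day MTT assays in the same plates.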

Series [5] in a line: Selectivity index, ratio of CC50 for human MT-4 cells to IC50 for HIV-2 ROD infected in human MT-4 cells. It counts as functional, MT4. Summed up:
as §2

The IC50 is the point on the concentration scale where inhibition reaches its midpoint. In general, CC50 refers to the concentration at which the toxic effect on the cells reaches its halfway point. Take `COc1cccc(-c2cc3oc(=O)cc(C)c3cc2OS(=O)(=O)C(F)(F)F)c1`: the IC50 in series [1] and in series [2] was > 18.9 µg/mL in each case. In series [3], the CC50 at 120 h stood at 18.9 µg/mL (≈ 45.5 µM). For the same compound, the “Ratio CC50/IC50” value in series [4] and in series [5] was <1 each time.

Take `COc1ccc(-c2cc3oc(=O)cc(C)c3cc2-c2ccc(F)cc2)cc1`: the IC50 in series [1] and in series [2] was > 10.9 µg/mL throughout. Besides, the CC50 at 120 h in series [3] turned out to be 10.9 µg/mL (≈ 30.3 µM). Further, the “Ratio CC50/IC50” value in series [4] and in series [5] was <1 throughout.

Take `COc1ccc(-c2cc3oc(=O)cc(C)c3cc2-c2cc(C)cc(C)c2)cc1`: the IC50 in series [1] and in series [2] was > 2.08 µg/mL throughout. In addition, the CC50 at 120 h in series [3] was 2.08 µg/mL (≈ 5.61 µM). Also, the “Ratio CC50/IC50” value in series [4] and in series [5] was <1 throughout.

`Cc1ccc(-c2cc3oc(=O)cc(C)c3cc2OS(=O)(=O)C(F)(F)F)cc1`: the IC50 in series [1] and in series [2] was > 11 µg/mL throughout. In series [3], the CC50 at 120 h was determined as 11 µg/mL (≈ 27.6 µM). In addition, the “Ratio CC50/IC50” value in series [4] and in series [5] was <1 throughout.

As for `Cc1cc(C)cc(-c2cc3oc(=O)cc(C)c3cc2-c2cc(C)cc(C)c2)c1`, the IC50 is 4.57 µg/mL (≈ 12.4 µM) in series [1] and > 14.4 µg/mL in series [2]. For the same compound, in series [3], the CC50 at 120 h amounted to 14.4 µg/mL (≈ 39.1 µM). The “Ratio CC50/IC50” value in series [4] is on record as 3; in series [5], <1.

Regarding `COc1ccc(-c2cc3oc(=O)cc(C)c3cc2-c2cccc(C)c2)cc1`, the IC50 in series [1] and in series [2] was > 7.4 µg/mL throughout. The CC50 at 120 h in series [3] amounted to 7.4 µg/mL (≈ 20.8 µM). Also, the “Ratio CC50/IC50” value in series [4] and in series [5] was <1 in each case.

In the case of `CCOc1ccc(-c2cc3oc(=O)cc(C)c3cc2-c2ccc(OCC)cc2)cc1`, the IC50 in series [1] and in series [2] was > 37.3 µg/mL throughout. For the same compound, the CC50 at 120 h in series [3] turned out to be 37.3 µg/mL (≈ 93.2 µM). For the same compound, the “Ratio CC50/IC50” value in series [4] and in series [5] was <1 in each case.

As for `Cc1cc(=O)oc2cc(-c3ccc(Cl)cc3)c(-c3ccc(Cl)cc3)cc12`, the IC50 in series [1] and in series [2] was > 16 µg/mL in each case. Moreover, the CC50 at 120 h in series [3] turned out to be 16 µg/mL (≈ 41.9 µM). The “Ratio CC50/IC50” value in series [4] and in series [5] was <1 in each case.

As to `COc1ccc(-c2cc3oc(=O)cc(C)c3cc2-c2ccc(OC)cc2)cc1`, the IC50 in series [1] and in series [2] was > 11 µg/mL each time. Besides, the CC50 at 120 h in series [3] came to 11 µg/mL (≈ 29.5 µM). In addition, the “Ratio CC50/IC50” value in series [4] and in series [5] was <1 in each case.

Turning to `Cc1cc(=O)oc2cc(-c3ccc(C(F)(F)F)cc3)c(OS(=O)(=O)C(F)(F)F)cc12`, the IC50 in series [1] and in series [2] was > 80.3 µg/mL throughout. For the same compound, the CC50 at 120 h in series [3] turned out to be 80.3 µg/mL (≈ 178 µM). Moreover, the “Ratio CC50/IC50” value in series [4] and in series [5] was <1 each time.

As for `Cc1cc(=O)oc2cc(OS(=O)(=O)C(F)(F)F)c(OS(=O)(=O)C(F)(F)F)cc12`, the IC50 in series [1] and in series [2] was > 43.5 µg/mL in each case. The CC50 at 120 h in series [3] came out at 43.5 µg/mL (≈ 95.3 µM). Moreover, the “Ratio CC50/IC50” value in series [4] and in series [5] was <1 throughout.

As for `COc1ccc(-c2cc3oc(=O)cc(C)c3cc2OS(=O)(=O)C(F)(F)F)c(OC)c1OC`, the IC50 in series [1] and in series [2] was > 2.13 µg/mL each time. The CC50 at 120 h in series [3] was found to be 2.13 µg/mL (≈ 4.49 µM). The “Ratio CC50/IC50” value in series [4] and in series [5] was <1 each time.

For the compound `COc1ccc(-c2cc3oc(=O)cc(C)c3cc2OS(=O)(=O)C(F)(F)F)cc1`, the IC50 in series [1] and in series [2] was > 10.6 µg/mL throughout. For the same compound, the CC50 at 120 h in series [3] is ≥ 10.6 µg/mL. In addition, the “Ratio CC50/IC50” value in series [4] and in series [5] was <1 throughout.

`Cc1cc(C)cc(-c2cc3oc(=O)cc(C)c3cc2OS(=O)(=O)C(F)(F)F)c1`: the IC50 in series [1] and in series [2] was > 33.1 µg/mL in each case. Moreover, in series [3], the CC50 at 120 h came to 33.1 µg/mL (≈ 80.3 µM). Moreover, the “Ratio CC50/IC50” value in series [4] and in series [5] was <1 throughout.

`CCOc1ccc(-c2cc3oc(=O)cc(C)c3cc2OS(=O)(=O)C(F)(F)F)cc1`: the IC50 in series [1] and in series [2] was > 27.2 µg/mL throughout. Besides, the CC50 at 120 h in series [3] was ≥ 27.2 µg/mL. In addition, the Ratio CC50/IC50 in series [4] was < 1; in series [5] it was <1.

On to `Cc1cc(=O)oc2cc(-c3ccc(C(C)(C)C)cc3)c(OS(=O)(=O)C(F)(F)F)cc12`, for which the IC50 in series [1] and in series [2] was > 10.3 µg/mL throughout. For the same compound, in series [3], the CC50 at 120 h amounted to 10.3 µg/mL (≈ 23.3 µM). The “Ratio CC50/IC50” value in series [4] and in series [5] was <1 each time.

Turning to `Cc1cc(=O)oc2cc(-c3ccccc3)c(-c3ccccc3)cc12`, the IC50 in series [1] and in series [2] was > 13.8 µg/mL throughout. Besides, the CC50 at 120 h in series [3] was determined as 13.8 µg/mL (≈ 44.1 µM). The “Ratio CC50/IC50” value in series [4] and in series [5] was <1 throughout.

Consider `COc1ccc(-c2cc3oc(=O)cc(C)c3cc2-c2ccc(Cl)cc2)cc1`, for which the IC50 in series [1] and in series [2] was > 2.06 µg/mL in each case. The 50% cytotoxic concentration (CC50) at 120 h in series [3] came out at 2.06 µg/mL (≈ 5.47 µM). Besides, the “Ratio CC50/IC50” value in series [4] and in series [5] was <1 in each case.

Take `Cc1cccc(-c2cc3oc(=O)cc(C)c3cc2OS(=O)(=O)C(F)(F)F)c1`: the IC50 in series [1] was 13.2 µg/mL (≈ 33.1 µM); in series [2], > 61.3 µg/mL. For the same compound, in series [3], the half-maximal cytotoxic concentration (CC50) at 120 h turned out to be 61.3 µg/mL (≈ 154 µM). Besides, the “Ratio CC50/IC50” value in series [4] is 5; in series [5], <1.

Consider `Cc1cc(=O)oc2cc(-c3ccc(F)cc3)c(OS(=O)(=O)C(F)(F)F)cc12`, for which the IC50 in series [1] and in series [2] was > 10.6 µg/mL in each case. Further, the CC50 at 120 h in series [3] stood at 10.6 µg/mL (≈ 26.4 µM). Besides, the “Ratio CC50/IC50” value in series [4] and in series [5] was <1 each time.

Turning to `Cc1cc(=O)oc2cc(-c3ccc(Cl)cc3)c(OS(=O)(=O)C(F)(F)F)cc12`, the IC50 in series [1] was > 30.6 µg/mL; in series [2], > 35.6 µg/mL. The CC50 at 120 h in series [3] amounted to 35.6 µg/mL (≈ 85.1 µM). Also, the “Ratio CC50/IC50” value in series [4] and in series [5] was <1 throughout.

As to `Cc1cc(=O)oc2cc(-c3ccccc3)c(OS(=O)(=O)C(F)(F)F)cc12`, the IC50 in series [1] and in series [2] was > 12.5 µg/mL in each case. For the same compound, in series [3], the CC50 at 120 h amounted to 12.6 µg/mL (≈ 32.7 µM). The “Ratio CC50/IC50” value in series [4] and in series [5] was <1 throughout.

For `Cc1ccnc2c1NC(=O)c1cccnc1N2C1CC1` [NEVIRAPINE], the IC50 in series [2] was > 4 µg/mL. Besides, the CC50 at 120 h in series [3] is > 4 µg/mL. The “Ratio CC50/IC50” value is recorded as >80 in series [4] and <1 in series [5].

In the case of `Cc1cn([C@H]2C[C@H](N=[N+]=[N-])[C@@H](CO)O2)c(=O)[nH]c1=O` [ZIDOVUDINE], the IC50 in series [2] was found to be 0.00094 µg/mL (≈ 0.00352 µM). For the same compound, in series [3], the CC50 at 120 h is > 25 µg/mL. Moreover, the “Ratio CC50/IC50” value in series [4] was >11363; in series [5], >26596.

Values taken from ChEMBL document CHEMBL3853346, “Synthesis of arylated coumarins by Suzuki-Miyaura cross-coupling. Reactions and anti-HIV activity” (Bioorg Med Chem, 2016).
